# Measured values reported in paper PMC7237957 (European Heart Journal Cardiovascular Imaging, 2019).
# Like-named read-outs stand apart in the source and are kept apart here.
# Key:
# Format in all cases: binding
# human thrombus = target: T1, human thrombus (Homo sapiens, UniProt P00488); assay: Autoradiography of ex vivo human thrombus sections with blocking; conditions: human explanted thrombus sections; 5 μM co-incubated
# T1 sequence (P00488 39-732 limits assumed): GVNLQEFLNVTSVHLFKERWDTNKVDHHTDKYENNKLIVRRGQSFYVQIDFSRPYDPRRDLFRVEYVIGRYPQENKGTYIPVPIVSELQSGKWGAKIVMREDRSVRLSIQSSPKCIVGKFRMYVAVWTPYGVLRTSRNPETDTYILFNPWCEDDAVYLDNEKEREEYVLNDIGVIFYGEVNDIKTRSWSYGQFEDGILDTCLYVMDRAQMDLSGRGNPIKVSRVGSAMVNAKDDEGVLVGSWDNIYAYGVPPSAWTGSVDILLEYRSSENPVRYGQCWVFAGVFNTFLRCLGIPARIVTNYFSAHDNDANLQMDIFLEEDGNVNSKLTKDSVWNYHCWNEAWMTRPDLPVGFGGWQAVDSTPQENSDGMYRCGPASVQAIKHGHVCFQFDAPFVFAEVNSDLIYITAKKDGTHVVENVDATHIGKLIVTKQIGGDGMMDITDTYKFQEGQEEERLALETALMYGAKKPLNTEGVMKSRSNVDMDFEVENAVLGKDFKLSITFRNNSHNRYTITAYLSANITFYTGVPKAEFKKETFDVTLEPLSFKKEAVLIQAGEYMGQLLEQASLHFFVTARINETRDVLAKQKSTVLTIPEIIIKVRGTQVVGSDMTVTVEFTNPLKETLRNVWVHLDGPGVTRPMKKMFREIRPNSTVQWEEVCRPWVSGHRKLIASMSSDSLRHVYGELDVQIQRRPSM
# How it was run: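 Paraffin-embedded cross-sections of ex vivo human thrombi (n = 3) were de-paraffinised, rehydrated and incubated 2 h at 37°C with 18F-tracer alone or co-incubated with unlabelled tracer, scrambled peptide or iodoacetamide (each 5 μM), in quadruplicate. Slides were washed twice in phosphate buffer, air-dried and exposed to a phosphor screen. Equal ROIs gave greyscale pixel intensity; %SB = tracer-only minus inhibitor-section activity.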
# Factor XIIIa = target: T2, Factor XIIIa (Homo sapiens, UniProt P00488); conditions: co-infusion of iodoacetamide 10 mg/mL, n = 10
# T2 sequence (P00488 39-732 limits assumed): T1 sequence (P00488 39-732 limits assumed)
# How it was run: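 Native blood from healthy male volunteers was pumped at 10 mL/min for 5 min through three 37°C chambers over porcine aortic strips (intima removed), at 212 s−1 (low shear) or 1690 s−1 (high shear), then flushed with saline. Tracer was infused at 4.6 ± 0.5 MBq/mL, or 5.5 ± 0.9 MBq/mL with 10 mg/mL iodoacetamide. Strips were scanned by NanoPET/CT; equal thrombus VOIs (kBq/mL) were divided by infused MBq.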
# rodent carotid thrombus = target: T3, rodent carotid thrombus (Rattus norvegicus, UniProt O08619); conditions: rodent explanted thrombus sections; 5 μM co-incubated
# T3 sequence (O08619 39-732 limits assumed): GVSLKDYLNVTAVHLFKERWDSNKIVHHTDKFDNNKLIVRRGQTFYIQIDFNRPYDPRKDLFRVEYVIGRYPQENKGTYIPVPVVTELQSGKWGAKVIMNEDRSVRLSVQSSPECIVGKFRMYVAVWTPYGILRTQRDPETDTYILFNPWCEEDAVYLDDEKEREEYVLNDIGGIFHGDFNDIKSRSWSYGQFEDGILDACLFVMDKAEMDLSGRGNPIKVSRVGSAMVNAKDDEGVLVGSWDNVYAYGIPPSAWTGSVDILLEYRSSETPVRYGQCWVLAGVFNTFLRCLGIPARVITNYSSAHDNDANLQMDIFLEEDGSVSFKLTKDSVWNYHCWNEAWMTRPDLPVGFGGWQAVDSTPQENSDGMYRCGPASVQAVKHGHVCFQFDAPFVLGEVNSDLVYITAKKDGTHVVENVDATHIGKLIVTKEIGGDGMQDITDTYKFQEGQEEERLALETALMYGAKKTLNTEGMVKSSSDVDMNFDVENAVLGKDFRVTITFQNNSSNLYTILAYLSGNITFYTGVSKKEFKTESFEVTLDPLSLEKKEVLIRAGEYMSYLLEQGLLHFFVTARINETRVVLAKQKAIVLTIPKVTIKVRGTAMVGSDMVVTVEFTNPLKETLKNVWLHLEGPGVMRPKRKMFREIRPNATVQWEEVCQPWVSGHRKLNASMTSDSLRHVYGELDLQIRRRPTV
# How it was run: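 Thrombosed left common carotid (ferric chloride model) was harvested from one rat after sacrifice. Sections were de-paraffinised, rehydrated and incubated 2 h at 37°C with 18F-tracer alone or with 5 μM unlabelled tracer, scrambled peptide or iodoacetamide. They were then washed, dried and exposed to a phosphor screen. Greyscale intensity was read in equal ROIs; %SB = tracer-only minus inhibitor sections.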
compound,measurement,setting,value
"NC(=O)CI [iodoacetamide, Iodoacetamide]",Effect on 18F-ENC2015 uptake (autoradiography),human thrombus,no effect
same,Reduction of 18F-ENC2015 thrombus binding,Factor XIIIa; high shear thrombi,87%
same,Reduction of 18F-ENC2015 thrombus binding,Factor XIIIa; low shear thrombi,88%
same,Effect on 18F-ENC2015 uptake (autoradiography),rodent carotid thrombus,no effect
